Bioassay records from PubChem BioAssay.
DNMT1 inh = blocks human DNA methyltransferase DNMT1. DNMT1 molecular beacon, Hinp1I cleavage, fluorescence. hit rate 0.83% among 360,000. AID 588458. P26358. inhibition (reported as % activation of signal), % at 10 µM; in the data active = inhibition above about 50%
UHRF1 MBD2 ctr = blocks human UHRF1 binding to methylated DNA | hit rate 0.75% among 370,000 | AID 687016 | UHRF1 binding to methylated oligo, TR-FRET | Q96T88 | inhibition, % at 4.4 µM; in the data active = inhibition above about 21%;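 also: UHRF1 SRA domain binding a hemimethylated CpG hairpin DNA probe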
SUMO1-SIM PPI = modulators of human SUMO1-mediated protein-protein interactions; inhibition, % at 20 µM; hit rate 0.33% among 360,000; SUMO1 binding to a labelled peptide, TR-FRET, 1 h; in the data active = inhibition above about 37%
NS3 helicase inh = inhibitors of Hepatitis C virus NS3 helicase; hit rate 0.56% among 290,000; NS3 helicase DNA unwinding, Cy5 molecular beacon fluorescence; inhibition, % at 10.9 µM; AID 1800;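 active = inhibition above the mean of all tested compounds plus 3 SD, set per campaign, cut at about 35% in these data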
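test system = hepatitis C virus NS3 helicase domain fragment enzyme | reagent = annealed dual-labelled DNA beacon duplex, ATP-started | times = 1 h at 25 °C | detection = Cy5 fluorescence, 0 and 60 min reads | read-out basis = percent inhibition from t60/t0 fluorescence ratio | control set = DMSO and thioflavine S | replication = one well per compound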
MBD2 DNA inh = inhibitors of human MBD2 binding to methylated oligonucleotide; Q9UBB5; TR-FRET; inhibition, % at 4.4 µM; hit rate 0.31% among 370,000; in the data active = inhibition above about 13%
DSG3 Ab inh = inhibitors of pemphigus antibody binding to human desmoglein-3. P32926. DSG3-coupled beads, scFv-anti-DSG3-GFP binding, flow cytometry; hits give low values. binding (percent of control), % at 10 µM. hit rate 0.48% among 310,000. AID 588358;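 active = binding more than 3 SD below its plate's average and above zero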;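 also: hits lower antibody fragment binding to DSG3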
Target sequence (P32926 whole entry, looked up, the tested form may be a part): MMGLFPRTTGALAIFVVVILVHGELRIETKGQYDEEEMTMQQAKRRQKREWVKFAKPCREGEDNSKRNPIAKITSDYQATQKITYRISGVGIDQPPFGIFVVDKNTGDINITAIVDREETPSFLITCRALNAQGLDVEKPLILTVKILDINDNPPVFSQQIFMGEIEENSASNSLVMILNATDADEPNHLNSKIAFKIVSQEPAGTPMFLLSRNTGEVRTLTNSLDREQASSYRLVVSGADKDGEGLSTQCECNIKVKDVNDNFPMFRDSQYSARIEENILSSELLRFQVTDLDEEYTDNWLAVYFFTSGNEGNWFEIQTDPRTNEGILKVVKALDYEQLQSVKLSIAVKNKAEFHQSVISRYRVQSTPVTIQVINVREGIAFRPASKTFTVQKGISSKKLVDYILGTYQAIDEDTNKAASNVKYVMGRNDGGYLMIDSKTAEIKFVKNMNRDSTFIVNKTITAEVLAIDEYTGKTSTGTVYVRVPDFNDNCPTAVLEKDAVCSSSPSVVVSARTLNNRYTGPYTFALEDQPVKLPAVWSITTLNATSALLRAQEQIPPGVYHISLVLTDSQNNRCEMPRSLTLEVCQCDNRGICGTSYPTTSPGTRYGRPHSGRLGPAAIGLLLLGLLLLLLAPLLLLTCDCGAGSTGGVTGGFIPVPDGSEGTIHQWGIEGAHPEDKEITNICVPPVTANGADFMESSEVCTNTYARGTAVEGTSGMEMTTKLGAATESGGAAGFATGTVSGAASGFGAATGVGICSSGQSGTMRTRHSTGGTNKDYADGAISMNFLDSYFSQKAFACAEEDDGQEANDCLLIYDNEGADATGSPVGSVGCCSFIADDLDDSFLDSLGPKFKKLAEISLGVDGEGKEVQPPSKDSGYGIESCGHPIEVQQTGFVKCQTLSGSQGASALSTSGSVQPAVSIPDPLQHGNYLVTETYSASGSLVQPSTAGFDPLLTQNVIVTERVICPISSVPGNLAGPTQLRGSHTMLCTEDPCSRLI
Each line names hits and unclear results; the compound was inactive in the other large screens. Compounds with a hit are over-represented: about 2.5% of the library has one in this group of screens.

c1ccc(-c2cn3ccccc3n2)cc1	none (no result: NS3 helicase inh)
Cc1[nH]c(=O)[nH]c(=O)c1S(=O)(=O)NCCc1ccc(S(N)(=O)=O)cc1	UHRF1 MBD2 ctr 21
Cc1ccc2nc(NC(=O)C3CCN(c4ncnc5sc(C)c(C)c45)CC3)sc2c1	DSG3 Ab inh 86 (no result: UHRF1 MBD2 ctr, MBD2 DNA inh)
Cc1cc(=O)n2c3ccccc3n(CC(O)CN3CCOCC3)c2c1C#N (stereo not given)	none
COc1cc(/C=C2\SC(=S)N(NC(=O)c3cccnc3)C2=O)ccc1O	none
O=c1c2cc3ccccc3n2cnn1Cc1ccccc1F	none
COc1ccc(/C=N/Nc2ncc(Br)cn2)c(OC)c1	DSG3 Ab inh 66
CCc1sc(C(=O)NCc2ccco2)cc1Br	UHRF1 MBD2 ctr 26
COc1ccc(CNc2oc(COc3ccc(Cl)cc3)nc2C#N)cc1	none
COc1cc(C(=O)NNC(=O)c2ccc(F)cc2)ccc1OCC(=O)N1CCOCC1	none (no result: NS3 helicase inh)
CCCN(CCC)CCCNC(=O)CS(=O)Cc1nc(-c2ccc(OC)c(OC)c2)oc1C (stereo not given)	none
COc1ccc(N2CC(O)=C(c3nc(-c4ccccc4)cs3)C2=N)cc1	DSG3 Ab inh 43
Cn1nc(-c2ccc(Cl)cc2)c2cc(C(=O)N3CCN(c4ccccc4)CC3)sc21	none
Cc1ccc(S(=O)(=O)N2C[C@]3(O)C[C@@H]4C(=O)N(c5ccccc5)C(=O)[C@@H]4C[C@]3(OC(=O)NCc3ccccc3)C2)cc1	UHRF1 MBD2 ctr 23 (no result: NS3 helicase inh)
COC1=CC(=O)c2c(ccc3ncnc(N)c23)C1=O	DNMT1 inh 103.2, SUMO1-SIM PPI 71.7 (no result: NS3 helicase inh)
CN1CCN(C2=C(Cl)C(=O)c3ccccc3C2=O)CC1	DNMT1 inh 87, SUMO1-SIM PPI 62 (no result: NS3 helicase inh, DSG3 Ab inh)
CCC(C)NC(=O)c1cc(OC)c(OC)c(OC)c1 (stereo not given)	none (no result: UHRF1 MBD2 ctr, MBD2 DNA inh)
CC(C)COC(=O)c1ccccc1OC(=O)c1ccncc1	UHRF1 MBD2 ctr 25
CCn1c(C)[n+](CCOC(C)=O)c2cc(Cl)c(Cl)cc21	none (no result: DSG3 Ab inh)
CC(C)(C)c1ccc(C(=O)NC(=S)N2CCCC2)cc1	none
Cn1nc(Cc2n[nH]c(=S)n2C)c2ccccc2c1=O	UHRF1 MBD2 ctr 56
Cc1cc(-n2cnnn2)cc(C)c1S(=O)(=O)N(C)c1ccccc1	none (no result: DSG3 Ab inh)
Cc1ccc(-c2n[nH]c(=S)c3ccccc23)cc1	UHRF1 MBD2 ctr 40
CC(=O)Nc1ccc(C(=O)Nc2ccc(S(=O)(=O)N3CCOCC3)cc2)cc1	none
CCOC(=O)c1c(NC(=O)c2ccc(S(=O)(=O)N3CCOCC3)cc2)sc2c1CCN(C)C2	MBD2 DNA inh 15
NS(=O)(=O)c1ccc2nc(NC(=O)Nc3ccccc3F)sc2c1	none
Cc1ccc(COC(=O)c2cc(S(=O)(=O)N3CCCCC3)ccc2N2CCOCC2)cc1	none (no result: NS3 helicase inh)
Cc1ccc(NC(=O)CN(C)C(=O)Cn2cc(C(F)(F)F)cc(Cl)c2=O)cc1	none
O=S1(=O)CC2c3ccccc3CCN2CN1Cc1ccccc1 (stereo not given)	none (no result: DNMT1 inh, SUMO1-SIM PPI, NS3 helicase inh, DSG3 Ab inh)
CC(OC(=O)c1cccc(-n2cnnn2)c1)C(=O)Nc1ccc(F)cc1 (stereo not given)	none
CC1=C(C(=O)OC(C)C)C(c2ccc(Cl)cc2)n2c(s/c(=C\c3ccc(OCC(=O)O)cc3)c2=O)=N1 (stereo not given)	DNMT1 inh 86, SUMO1-SIM PPI 97
Cc1ccc(C)c(OC(=O)c2cccc(S(=O)(=O)N3CCN(C)CC3)c2)c1	none
Cc1ccc(NC(=O)c2cc(S(=O)(=O)NCC3CCCO3)ccc2F)cc1 (stereo not given)	UHRF1 MBD2 ctr 45.2 (no result: NS3 helicase inh)
COC(=O)/C(=C\c1ccc([N+](=O)[O-])o1)NC(=O)c1ccccc1	none
O=C(N/N=C\c1cccc([N+](=O)[O-])c1O)C1COc2ccccc2O1 (stereo not given)	DSG3 Ab inh 30.7
NC(=O)C1CCN(c2nc(-c3ccc(Br)cc3)cs2)CC1	DSG3 Ab inh 58
CCCCC(CC)Cn1c(N)c(C#N)c2nc3ccccc3nc21 (stereo not given)	none
Cc1ccccc1CN1C[C@@H]2C[C@@H](c3cnc(N4CCOCC4)s3)N3CCC[C@@]23C1=O	none
O=C(NN1CCOCC1)c1cccc(Br)c1	none (no result: NS3 helicase inh)
CCc1ccc(-c2nc(CCl)cs2)cc1	none
CSc1nc(-c2ccc(Cl)cc2)nn1S(=O)(=O)c1ccccc1	UHRF1 MBD2 ctr 21.4
CCOc1cc(C(=O)NC(C)CC)cc(OCC)c1OCC (stereo not given)	UHRF1 MBD2 ctr 27
Cc1ccnc2nc(C(=O)NCCc3ccc(F)cc3)nn12	none
CN(C)/C=C(/C(=O)c1ccccc1Cl)S(=O)(=O)c1ccccc1	none
CC1CCC(NC(=O)c2ccc(CNc3c(NC4CCCCC4)c(=O)c3=O)cc2)CC1 (stereo not given)	none
Cc1ccn2c(CC(C)(C)C)c(-c3ccc(F)cc3)nc2c1	UHRF1 MBD2 ctr 22 (no result: NS3 helicase inh)
Cc1ccc(NS(=O)(=O)c2cccc(C(=O)OCC(=O)NCc3ccco3)c2)cc1	none
Cc1nn(C)cc1C(C(=O)NC1CCCCC1)N(Cc1ccc(F)cc1)C(=O)c1cnccn1 (stereo not given)	DSG3 Ab inh 53.7
CCOC(=O)c1c(NC(=O)c2ccc(S(=O)(=O)N3CCOCC3)cc2)sc2c1CC(C)(C)NC2(C)C	none
Nc1ccc2c(c1)C1(CCC2)NC(=O)NC1=O (stereo not given)	UHRF1 MBD2 ctr 21 (no result: NS3 helicase inh)
Cc1ccnc(NS(=O)(=O)c2ccc(NC(=O)Cc3ccc(F)cc3)cc2)n1	none
NS(=O)(=O)c1cccnc1Nc1c(Cl)cccc1Cl	UHRF1 MBD2 ctr 21
COc1cc2oc(=O)cc(-c3ccc(-c4ccc(O)cc4)cc3)c2c(OC)c1OC	none (no result: NS3 helicase inh)
Cc1cccc(NC2=C(C#N)C(=O)NC3(CCCC3)S2)c1	UHRF1 MBD2 ctr 24
Cc1cc2c(cc1C)C(c1ccccc1Br)CC(=O)N2 (stereo not given)	UHRF1 MBD2 ctr 23
C[C@H](CO)N1C[C@H](C)[C@@H](CN(C)C(=O)Nc2ccccc2)Oc2c(NC(=O)Nc3ccc(C(F)(F)F)cc3)cccc2C1=O	none (no result: NS3 helicase inh)
O=C(Nc1ccc2nc(-c3ccco3)c(-c3ccco3)nc2c1)N1CCCCCC1	NS3 helicase inh 48.9 (no result: DNMT1 inh, UHRF1 MBD2 ctr, SUMO1-SIM PPI, MBD2 DNA inh, DSG3 Ab inh)
Cc1ccc(C(C)C)cc1S(=O)(=O)Nc1ccncc1	UHRF1 MBD2 ctr 28
O=c1sc(N2CCN(c3ccc(F)cc3)CC2)nc2ccsc12	DSG3 Ab inh 79
COc1ccc(OC(=O)c2cc(S(=O)(=O)N3CCCC3)ccc2Cl)cc1	none
O=C(CN1C(=O)C2C3c4ccccc4C(c4ccccc43)C2C1=O)N1CCOCC1 (stereo not given)	none
CCOC(=O)Cc1nn(C)c(=O)c2ccccc12	UHRF1 MBD2 ctr 26
COC(=O)c1cccc(COC(=O)c2cccnc2SC)c1	UHRF1 MBD2 ctr 34
Cc1ccnc(NC(=O)Nc2ccc3c(c2)N(C)C(=O)CS3)c1	none
Cc1ccc(Cl)cc1N1CCN(C(=O)c2cc3c(=O)n(C)c4ccccc4c3n2C)CC1	SUMO1-SIM PPI 48
